# Measurements as given in ChEMBL document CHEMBL4422612, “Small Molecule Inhibitor that Stabilizes the Autoinhibited Conformation of the Oncogenic Tyrosine Phosphatase SHP2” (J Med Chem, 2019).
# Positions count from the first letter of the chain named. The source made the active and inactive calls. The rule behind the calls is not given here.
# Columns and labels:
# [1] = biological target: T1, Tyrosine-protein phosphatase non-receptor type 11 (Homo sapiens) (UniProt Q06124); experiment: Binding affinity to His-tagged SHP2 (unknown origin) assessed as melting temperature at 60 uM measured every 50 secs by thermal shift assay (reference value: 43.5 +/- 0.95 degC)
# T1 sequence (whole entry): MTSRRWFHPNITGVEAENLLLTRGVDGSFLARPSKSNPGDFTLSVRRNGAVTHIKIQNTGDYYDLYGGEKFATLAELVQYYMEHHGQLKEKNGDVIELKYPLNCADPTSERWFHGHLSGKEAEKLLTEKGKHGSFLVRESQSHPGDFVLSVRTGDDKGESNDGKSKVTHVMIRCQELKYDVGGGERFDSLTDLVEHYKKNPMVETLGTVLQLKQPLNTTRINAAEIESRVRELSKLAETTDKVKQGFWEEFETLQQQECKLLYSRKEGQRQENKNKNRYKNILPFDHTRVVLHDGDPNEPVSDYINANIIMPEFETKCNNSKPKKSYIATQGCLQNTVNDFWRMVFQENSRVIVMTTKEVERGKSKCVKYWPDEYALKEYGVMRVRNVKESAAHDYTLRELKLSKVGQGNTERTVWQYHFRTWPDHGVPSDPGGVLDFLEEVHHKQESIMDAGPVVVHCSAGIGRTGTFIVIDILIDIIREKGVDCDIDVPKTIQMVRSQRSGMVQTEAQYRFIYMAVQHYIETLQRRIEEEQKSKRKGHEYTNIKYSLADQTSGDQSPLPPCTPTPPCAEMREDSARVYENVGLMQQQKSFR
# [2] = tested on: T2, Tyrosine-protein phosphatase non-receptor type 11 (Homo sapiens), Q06124 [E76K]; experiment: Inhibition of recombinant full length human GST-tagged SHP2 E76K mutant using phospho-peptide as substrate pre-incubated for 30 mins before substrate addition and measured after 30 mins
# T2 sequence (whole entry): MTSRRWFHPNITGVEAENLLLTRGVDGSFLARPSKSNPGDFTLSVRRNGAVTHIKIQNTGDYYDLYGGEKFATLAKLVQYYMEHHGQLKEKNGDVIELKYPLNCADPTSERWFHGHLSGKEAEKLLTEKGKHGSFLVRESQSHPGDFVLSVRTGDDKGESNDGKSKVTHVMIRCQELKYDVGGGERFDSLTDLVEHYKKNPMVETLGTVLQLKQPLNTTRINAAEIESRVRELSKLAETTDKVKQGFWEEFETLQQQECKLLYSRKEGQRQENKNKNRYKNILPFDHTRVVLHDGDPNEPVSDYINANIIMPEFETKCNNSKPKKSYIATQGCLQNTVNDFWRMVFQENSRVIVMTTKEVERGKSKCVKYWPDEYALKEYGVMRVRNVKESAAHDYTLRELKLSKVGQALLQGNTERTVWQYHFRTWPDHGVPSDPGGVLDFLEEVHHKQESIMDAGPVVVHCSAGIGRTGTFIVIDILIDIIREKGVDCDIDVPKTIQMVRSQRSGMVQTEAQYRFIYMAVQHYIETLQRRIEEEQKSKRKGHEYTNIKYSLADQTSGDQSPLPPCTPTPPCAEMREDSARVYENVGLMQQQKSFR
# [3] = biological target: T1, Tyrosine-protein phosphatase non-receptor type 11 (Homo sapiens); experiment: Inhibition of human wild-type full length SHP2 at 20 uM using H-Glu-Phe-pTyr-Ala-Glu-Val-Gly-Arg-Ser-ProPro-Asp-Pro-Ala-Lys as substrate in presence of 0.001% Triton X
# Procedure, shortened: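 Full-length SHP2 or SHP1 (0.1 µg) preincubated with compound 30 min at room temperature in 25 mM Tris-HCl pH 7.4, 50 mM NaCl, 5 mM DTT, 2.5 mM EDTA. Phospho-peptide substrate added to 50 µM final; 30 min at 30 °C. Released phosphate read by Malachite Green at OD620. IC50 from six concentrations; three experiments.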
# [4] = biological target: T1, Tyrosine-protein phosphatase non-receptor type 11 (Homo sapiens); experiment: Binding affinity to full length wild type GST-tagged SHP2 (unknown origin) luminescence spectrometry-based quenching assay
# Procedure, shortened: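 Intrinsic fluorescence quenching of full-length WT GST-SHP2 held at 3.0 µM in 20 mM Tris-HCl pH 7.5 while compound concentration is increased. Excitation 295 nm, emission 360–500 nm. Compound-alone fluorescence subtracted; intensities are relative. Triplicates shown from one of three repeats.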
# [5] = biological target: T1, Tyrosine-protein phosphatase non-receptor type 11 (Homo sapiens); experiment: Inhibition of human wild-type full length SHP2 at 20 uM using H-Glu-Phe-pTyr-Ala-Glu-Val-Gly-Arg-Ser-ProPro-Asp-Pro-Ala-Lys as substrate in presence of 0.001% Triton X
# [6] = biological target: T3, Tyrosine-protein phosphatase non-receptor type 11 (Mus musculus) (UniProt P35235); experiment: Inhibition of PTPN11 in PTPN11-expressing mouse embryonic fibroblasts assessed as inhibition of cell growth at 6 uM after 24 to 72 hrs by cell proliferation-based assay
# T3 sequence (whole entry): T1 sequence (whole entry) with M450V, A550V, K590R
# Procedure, shortened: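 Ptpn11 fl/fl and Ptpn11 +/+ MEFs, both Ade-Cre+, infected with adeno-Cre, then given 6 µM compound or DMSO. Growth measured at 24, 48 and 72 h by One Solution proliferation assay. SHP2 loss confirmed by immunoblot. Triplicates from one of three experiments.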
# [7] = biological target: T1, Tyrosine-protein phosphatase non-receptor type 11 (Homo sapiens); experiment: Binding affinity to His-tagged SHP2 (unknown origin) assessed as melting temperature at 10 uM measured every 50 secs by thermal shift assay (reference value: 43.5 +/- 0.95 degC)
# [8] = biological target: T3, Tyrosine-protein phosphatase non-receptor type 11 (Mus musculus); experiment: Inhibition of SHP2 in mouse Ba/F3 cells assessed as reduction in IL3-stimulated ERK phosphorylation pretreated for 4 hrs followed by IL3 stimulation and measured after 5 to 60 mins by Western blot analysis; type: cell-based
# Procedure, shortened: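 Ba/F3 cells starved overnight in serum- and cytokine-free RPMI1640. Treated with 20 µM compound for 4 h, then IL-3 (2 ng/mL) for the indicated times. RIPA lysates (50 µg) immunoblotted for p-Erk, p-Akt, p-Jak2 and p-Stat5, then reprobed for total proteins. Representative of three experiments.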
smiles,measurement,setting,value
CCOc1cc(O)c(C(=O)/C=C/c2ccc(Cl)cc2Cl)cc1CN1CCC=C(n2c(=O)[nH]c3ccccc32)C1,Tm,[1],48.2 °C
same,inhibition,[2],Dose-dependent effect
same,inhibition,[3],Active
same,Activity,[4],Dose-dependent effect
same,inhibition,[5],Active
same,growth inhibition (GI),[6],Active
same,Tm,[7],47.2 °C
same,inhibition,[8],Dose-dependent effect
